In ChEMBL document CHEMBL1125031, “Structure-activity relationship of antiestrogens. Studies on 2,3-diaryl-1-benzopyrans” (J Med Chem, 1990):
Values belong to the molecule of their own block, whether it stands above or below them.

Assays:
[1] = target: T1, Estrogen receptor (Rattus norvegicus) (UniProt P06211+Q62986); experiment: Estrogenic activity as mean uterine weight in rats after 10 ug dose; type: functional
In short: (§1)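 Immature female Sprague-Dawley rats, 21–23 days old, in groups of 6–9. Test doses suspended in 0.2 mL propylene glycol–0.9% saline (1:1, v/v) and given subcutaneously on three consecutive days; vehicle-only controls. Autopsy 24 h after the last injection, uterine wet weight recorded in mg as mean ± SD.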

[2] = target: T1, Estrogen receptor (Rattus norvegicus); experiment: Antiestrogenic activity in presence of estradiol as mean uterine weight in rats after 10 ug dose; type: functional
[3] = target: T1, Estrogen receptor (Rattus norvegicus); experiment: Estrogenic activity as mean uterine weight in rats after 1 mg dose; type: functional; in short: as §1
[4] = target: T1, Estrogen receptor (Rattus norvegicus); experiment: Antiestrogenic activity in presence of estradiol at 30 ug/rat; type: functional
[5] = target: T1, Estrogen receptor (Rattus norvegicus); experiment: Estrogenic activity as mean uterine weight in rats at 0 ug/rat; type: functional; in short: as §1
[6] = target: T1, Estrogen receptor (Rattus norvegicus); experiment: Mean percent inhibition of uterotrophic effect in rats at 0 ug/rat; type: functional
[7] = target: T1, Estrogen receptor (Rattus norvegicus); experiment: Antiestrogenic activity in presence of estradiol at 0 ug/rat; type: functional
[8] = target: T1, Estrogen receptor (Rattus norvegicus); experiment: Mean percent inhibition of uterotrophic effect in rats at 1 ug/rat; type: functional
[9] = target: T1, Estrogen receptor (Rattus norvegicus); experiment: Mean percent inhibition of uterotrophic effect in rats at 30 ug/rat; type: functional
[10] = target: T1, Estrogen receptor (Rattus norvegicus); experiment: Antiestrogenic activity in presence of estradiol at 10 ug/rat; type: functional
[11] = target: T1, Estrogen receptor (Rattus norvegicus); experiment: Antiestrogenic activity in presence of estradiol at 1 ug/rat; type: functional
[12] = target: T1, Estrogen receptor (Rattus norvegicus); experiment: Mean percent inhibition of uterotrophic effect in rats at 10 ug/rat; type: functional
[13] = target: T1, Estrogen receptor (Rattus norvegicus); experiment: Estrogenic activity as mean uterine weight in rats at 30 ug/rat; type: functional; in short: as §1
[14] = target: T1, Estrogen receptor (Rattus norvegicus); experiment: Estrogenic activity as mean uterine weight in rats at 1 ug/rat; type: functional; in short: as §1
[15] = target: T1, Estrogen receptor (Rattus norvegicus); experiment: Antiestrogenic activity in presence of estradiol as mean uterine weight in rats at 1 mg dose
[16] = target: T1, Estrogen receptor (Rattus norvegicus); experiment: Estrogenic activity as mean uterine weight in rats at 10 ug/rat; type: functional; in short: as §1

Mean weight [1]: 13.2 mg
Mean weight [2]: 40.3 mg
Compound: O=c1c(-c2ccccc2)c(-c2ccc(OCCN3CCCC3)cc2)oc2ccccc12

Mean weight [1]: 11.1 mg
Mean weight [2]: 40.7 mg
Compound: O=c1c(-c2ccccc2)c(-c2ccccc2)oc2cc(OCCN3CCCC3)ccc12

Mean weight [2]: 48.8 mg
Mean weight [3]: 13.8 mg
Compound: Oc1ccc(C2Oc3ccccc3C=C2c2ccccc2)cc1 (stereo unspecified)

Mean weight [4]: 23.6 mg
Mean weight [1]: 27.6 mg
Mean weight [5]: 10.6 mg
inhibition [6]: 0%
Mean weight [2]: 28.3 mg
Mean weight [7]: 44.7 mg
inhibition [8]: 9%
inhibition [9]: 65%
Mean weight [10]: 27.5 mg
Mean weight [11]: 38.3 mg
inhibition [12]: 50%
Mean weight [13]: 25 mg
Mean weight [14]: 23.8 mg
Compound: COc1ccc2c(c1)OC(c1ccc(OCCN3CCCC3)cc1)C(c1ccccc1)=C2 (stereo unspecified)

Mean weight [2]: 57.2 mg
Mean weight [3]: 12.3 mg
Compound: c1ccc(C2Cc3ccccc3OC2c2ccc(OCCN3CCCC3)cc2)cc1 (stereo unspecified)

Mean weight [15]: 46.7 mg
Mean weight [3]: 26.2 mg
Compound: Oc1ccc(C2=C(c3ccccc3)Cc3ccccc3O2)cc1

Mean weight [2]: 29.4 mg
Mean weight [3]: 24 mg
Compound: c1ccc(C2=C(c3ccc(OCCN4CCCC4)cc3)Oc3ccccc3C2)cc1

Mean weight [1]: 12 mg
Mean weight [2]: 46.5 mg
Compound: COc1ccc2c(c1)OC(c1ccc(OCCN3CCCC3)cc1)C(c1ccccc1)C2=O (stereo unspecified)

Mean weight [2]: 59 mg
Mean weight [3]: 14.9 mg
Compound: Oc1ccc(C2Oc3ccccc3CC2c2ccccc2)cc1 (stereo unspecified)

Mean weight [4]: 22.2 mg
Mean weight [1]: 24.6 mg
Mean weight [5]: 11.2 mg
Mean weight [16]: 24.6 mg
inhibition [6]: 0%
Mean weight [7]: 45.1 mg
inhibition [8]: 12%
inhibition [9]: 70%
Mean weight [11]: 39.9 mg
inhibition [12]: 66%
Mean weight [13]: 23.6 mg
Mean weight [14]: 22.5 mg
Compound: C1=C(c2ccccc2)C(c2ccc(OCCN3CCCC3)cc2)Oc2ccccc21 (stereo unspecified)
